From ChEMBL document CHEMBL3286352, “Dimeric flavonoids from Arrabidaea brachypoda and assessment of their anti-Trypanosoma cruzi activity” (J Nat Prod, 2014)
Activity calls are given as the source filed them. No cut-off for these calls is given here.

Legend:
[1] = Cytotoxicity against BALB/c mouse peritoneal macrophages after 72 hrs by AlamarBlue assay; format: cell-based, Peritoneal macrophage cell; details: read-out: LC50
Procedure, shortened: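 Peritoneal exudate macrophages from BALB/c mice, 1 × 10^5 cells/well in phenol-red-free RPMI-1640 with 10% FBS and 50 μg/mL gentamycin, pre-incubated 24 h at 37 °C, 5% CO2. Compounds from DMSO stocks diluted in medium, five concentrations 0.24–20 μM in triplicate, 72 h. AlamarBlue added over 10 h, read at 570/600 nm. LC50 from three independent experiments, mean ± SD.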

[2] = molecular target: Cruzipain (Trypanosoma cruzi) (UniProt P25779); test: Inhibition of recombinant Trypanosoma cruzi cruzain at 25 uM preincubated for 10 mins followed by substrate addition measured after 10 mins relative to control
Procedure, shortened: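 Recombinant cruzain activated in 0.1 M acetate buffer pH 5.5 with 5.5 mM DTT, adjusted to 0.1 μM. Enzyme in phosphate buffer with 0.01% Triton. Preincubated with compound 10 min at 35 °C, then fluorogenic substrate added for 10 min. Inhibition % = 100 − (A1/A × 100) against cruzain plus substrate RFU. Triplicate; E-64c as standard.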

[3] = test system: Trypanosoma cruzi; test: Antitrypanosomal activity against trypomastigote stage of Trypanosoma cruzi Y assessed as living parasites level after 24 hrs by Neubauer chamber analysis; format: functional, organism-based
Procedure, shortened: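 Y trypomastigotes from LLC-MK2 culture supernatants, 4 × 10^5 per well. Five concentrations, 0.24–20 μM, from DMSO stocks diluted in medium. Incubated 24 h at 37 °C, 5% CO2. Live parasites counted and compared with untreated culture. Run in triplicate, at least three independent experiments. IC50 as mean ± SD.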

[4] = test system: Trypanosoma cruzi; test: Antitrypanosomal activity against trypomastigote stage of Trypanosoma cruzi Y infected in BALB/c mouse peritoneal macrophages assessed as inhibition of host cell invasion at 10 uM after 2 hrs by hematoxylin/eosin staining-based optical microscopic analysis; format: functional, organism-based
Procedure, shortened: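 Macrophages at 1 × 10^5 per well on coverslips in RPMI + 10% FBS for 24 h. Infected with trypomastigotes at 100 per macrophage and treated at 10 μM, with amphotericin B 10 μM as reference. Incubated 2 h at 37 °C, washed, then 2 h more in medium. Fixed in absolute alcohol. Percentage of infected macrophages counted after H&E.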

[5] = test system: Trypanosoma cruzi; test: Antitrypanosomal activity against blood stage trypomastigote form of Trypanosoma cruzi Y infected in BALB/c mouse assessed as reduction of blood parasitemia at 100 mg/kg, po qd administered for 5 days relative to control; format: functional; set-up: scale not given: the % may be the effect or the level left
Procedure, shortened: (§1)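 Female BALB/c mice, 6–8 weeks, infected ip with 10^4 bloodstream Y trypomastigotes, six per group. From day 5, oral dosing once daily for five days, vehicle saline with 20% DMSO; untreated infected group got vehicle. Motile parasites counted in 5 μL tail-vein fresh blood. Survival checked daily to day 30. Means ± SEM.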

[6] = test system: Trypanosoma cruzi; test: Antitrypanosomal activity against amastigote stage of Trypanosoma cruzi Y in BALB/c mouse peritoneal macrophages assessed as reduction of number of intracellular parasites per 100 cells after 4 days by hematoxylin/eosin staining-based optical microscopic analysis; format: functional, organism-based; details: 96 h
Procedure, shortened: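 Macrophages plated 2 × 10^5 per well on coverslips in RPMI + 10% FBS for 24 h, infected with trypomastigotes at 10 parasites per macrophage for 2 h, then washed. Compounds at five concentrations, 0.12–10 μM, in triplicate for 6 h. Medium replaced, 4 days further culture. Coverslips fixed in absolute alcohol. IC50 taken as concentration halving amastigotes per 100 macrophages; mean ± SD of three independent experiments.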

[7] = test system: Trypanosoma cruzi; test: Antitrypanosomal activity against blood stage trypomastigote form of Trypanosoma cruzi Y infected in BALB/c mouse assessed as reduction of mortality at 100 mg/kg, po qd administered for 5 days measured for 30 days; format: functional, organism-based; set-up: dose 100 mg/kg; procedure, shortened: as §1
[8] = test system: Mus musculus; test: Toxicity in BALB/c mouse infected with blood stage trypomastigote form of Trypanosoma cruzi Y at 100 mg/kg, po qd administered for 5 days measured during compound treatment; format: organism-based; set-up: dose 100 mg/kg, route oral; details: in vivo, 120 h; procedure, shortened: as §1

Chain of Cruzipain (Trypanosoma cruzi) (P25779 123-467 limits assumed): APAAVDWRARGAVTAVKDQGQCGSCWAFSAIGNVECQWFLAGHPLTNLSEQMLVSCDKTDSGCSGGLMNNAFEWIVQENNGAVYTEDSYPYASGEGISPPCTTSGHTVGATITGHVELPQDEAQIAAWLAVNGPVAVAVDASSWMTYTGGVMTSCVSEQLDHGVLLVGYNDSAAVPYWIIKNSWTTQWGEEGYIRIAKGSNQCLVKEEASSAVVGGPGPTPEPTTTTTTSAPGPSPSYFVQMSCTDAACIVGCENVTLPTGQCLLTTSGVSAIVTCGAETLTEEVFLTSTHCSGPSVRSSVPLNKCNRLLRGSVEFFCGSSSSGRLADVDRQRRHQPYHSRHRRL

Structure (SMILES) | CC50 at 72 h [1] [µM] | inhibition [2] [%] | IC50 [3] [µM] | inhibition [4] | Activity [5] [%] | IC50 [6] [µM] | Activity [7] | Activity [8]
CN(C)c1ccc(C(=C2C=CC(=[N+](C)C)C=C2)c2ccc(N(C)C)cc2)cc1 [GENTIAN VIOLET] | 0.48 | – | – | – | – | – | – | –
CC(C)CCNC(=O)[C@H](CC(C)C)NC(=O)[C@H]1O[C@@H]1C(=O)O | – | 100 | – | – | – | – | – | –
O=C(Cn1ccnc1[N+](=O)[O-])NCc1ccccc1 [BENZNIDAZOLE] | > 20 | – | 11.3 | Active | 99 | – | – | –
COc1ccc(/C=C/[C@@H]2c3c(OC)cc(O)cc3O[C@H]3c4c(OC)cc(O)cc4O[C@H](c4ccccc4)[C@@H]23)cc1 | 15.6 | 0 | 5.3 | Active | 92 | 6 | Active | Non-toxic
COc1cc(O)cc2c1[C@@H](/C=C/c1ccccc1)[C@@H]1[C@@H](c3ccccc3)Oc3cc(O)cc(OC)c3[C@@H]1O2 | 17.3 | 0 | 6.6 | Active | – | 6.8 | – | –
COc1cc(O)cc2c1[C@@H](/C=C/c1ccc(O)cc1)[C@@H]1[C@@H](c3ccccc3)Oc3cc(O)cc(OC)c3[C@@H]1O2 | > 20 | 0 | > 20 | – | – | > 20 | – | –
